Laboratory results reported in PMC4148169 (Journal of Medicinal Chemistry, 2014).
Counter-ions that a name gives are not always drawn. Like-named read-outs stand apart in the source and are kept apart here. One block for each compound: values may come before it.

How the values were obtained:
[1] = cited from earlier work
[2] = tested on: human 3A4; conditions: cited from earlier work
[3] = tested on: 2C9; conditions: read-out: IC50 toward 2C9; cited from earlier work
[4] = tested on: T. cruzi Y luc strain; type: in vivo, Trypanosoma cruzi; conditions: posaconazole 20 mg/kg, ip, bid, 4 days; two independent experiments (A, B)
[5] = target: T1, CYP1A2 (Homo sapiens, UniProt P05177); experiment: CYP inhibition in human liver microsomes, 1A2; type: in vitro ADME
T1 sequence (P05177 1-516): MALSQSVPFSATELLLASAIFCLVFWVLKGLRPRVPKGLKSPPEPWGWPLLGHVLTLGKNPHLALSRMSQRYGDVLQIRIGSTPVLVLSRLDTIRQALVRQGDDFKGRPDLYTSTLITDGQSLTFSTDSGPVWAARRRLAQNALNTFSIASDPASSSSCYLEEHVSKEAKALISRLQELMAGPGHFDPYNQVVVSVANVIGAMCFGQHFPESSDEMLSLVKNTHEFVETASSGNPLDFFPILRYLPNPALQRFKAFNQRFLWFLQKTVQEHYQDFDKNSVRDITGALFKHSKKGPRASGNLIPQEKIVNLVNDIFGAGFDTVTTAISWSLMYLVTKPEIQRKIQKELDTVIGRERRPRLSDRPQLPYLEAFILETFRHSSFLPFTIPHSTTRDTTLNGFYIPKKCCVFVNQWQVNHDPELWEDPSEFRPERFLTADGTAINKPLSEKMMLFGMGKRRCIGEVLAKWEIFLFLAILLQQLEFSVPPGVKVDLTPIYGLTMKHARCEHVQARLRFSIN

[6] = target: CYP2C9 (Homo sapiens, UniProt P11712); experiment: CYP inhibition in human liver microsomes, 2C9; type: in vitro ADME
[7] = target: CYP2D6 (Homo sapiens, UniProt P10635); experiment: CYP inhibition in human liver microsomes, 2D6; type: in vitro ADME
[8] = target: CYP3A4 (Homo sapiens, UniProt P08684); experiment: CYP inhibition in human liver microsomes, 3A4; type: in vitro ADME
[9] = Single dose PK; type: in vivo; conditions: female, Swiss Webster, mouse, plasma, po, 50 mg/kg
Procedure, shortened: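 Eight-week-old female Swiss Webster mice were given one oral gavage dose of 50 mg/kg, formulated at 10 mg/mL in 20% solutol/80% water. Nine mice were dosed, with n = 3 plasma samples at about 0.25, 0.5, 1, 2, 4, 6, 8, 12 and 24 h. Plasma protein was precipitated with 5 volumes of acetonitrile and filtered through 0.2 μm, then quantified by LC-MS/MS.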

[10] = Solubility in oral dosing vehicles; type: physicochemical; conditions: oral dosing vehicle
[11] = read-out: IC50 against human 3A4, ref 35
[12] = read-out: IC50 against human 3A4, ref 67

Chain of CYP2C9 (P11712 whole entry): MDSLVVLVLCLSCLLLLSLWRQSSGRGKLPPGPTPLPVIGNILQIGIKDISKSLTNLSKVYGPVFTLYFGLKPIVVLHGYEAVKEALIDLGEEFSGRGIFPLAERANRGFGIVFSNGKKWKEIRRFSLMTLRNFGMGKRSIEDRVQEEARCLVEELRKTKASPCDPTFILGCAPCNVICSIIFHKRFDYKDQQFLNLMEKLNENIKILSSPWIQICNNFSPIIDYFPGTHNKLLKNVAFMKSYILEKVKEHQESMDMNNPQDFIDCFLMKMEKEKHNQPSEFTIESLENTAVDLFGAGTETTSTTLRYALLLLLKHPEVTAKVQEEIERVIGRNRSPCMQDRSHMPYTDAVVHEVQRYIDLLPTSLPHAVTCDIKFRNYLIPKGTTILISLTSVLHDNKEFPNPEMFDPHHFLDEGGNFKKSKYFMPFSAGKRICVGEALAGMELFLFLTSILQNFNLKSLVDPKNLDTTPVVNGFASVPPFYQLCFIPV
Chain of CYP3A4 (P08684 whole entry): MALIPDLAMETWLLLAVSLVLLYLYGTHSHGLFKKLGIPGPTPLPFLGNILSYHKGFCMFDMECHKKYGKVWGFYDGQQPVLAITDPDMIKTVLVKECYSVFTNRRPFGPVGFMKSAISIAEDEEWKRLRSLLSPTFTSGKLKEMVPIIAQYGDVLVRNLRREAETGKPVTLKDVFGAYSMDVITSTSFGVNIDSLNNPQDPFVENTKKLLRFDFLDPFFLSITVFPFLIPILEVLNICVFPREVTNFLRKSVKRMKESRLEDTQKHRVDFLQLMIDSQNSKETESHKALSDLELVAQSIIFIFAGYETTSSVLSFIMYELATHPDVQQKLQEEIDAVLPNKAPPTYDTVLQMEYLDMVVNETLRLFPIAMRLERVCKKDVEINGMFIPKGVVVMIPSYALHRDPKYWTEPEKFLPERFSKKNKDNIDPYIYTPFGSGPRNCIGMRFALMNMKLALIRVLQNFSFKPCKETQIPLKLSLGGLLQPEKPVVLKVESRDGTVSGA
Chain of CYP2D6 (P10635 whole entry): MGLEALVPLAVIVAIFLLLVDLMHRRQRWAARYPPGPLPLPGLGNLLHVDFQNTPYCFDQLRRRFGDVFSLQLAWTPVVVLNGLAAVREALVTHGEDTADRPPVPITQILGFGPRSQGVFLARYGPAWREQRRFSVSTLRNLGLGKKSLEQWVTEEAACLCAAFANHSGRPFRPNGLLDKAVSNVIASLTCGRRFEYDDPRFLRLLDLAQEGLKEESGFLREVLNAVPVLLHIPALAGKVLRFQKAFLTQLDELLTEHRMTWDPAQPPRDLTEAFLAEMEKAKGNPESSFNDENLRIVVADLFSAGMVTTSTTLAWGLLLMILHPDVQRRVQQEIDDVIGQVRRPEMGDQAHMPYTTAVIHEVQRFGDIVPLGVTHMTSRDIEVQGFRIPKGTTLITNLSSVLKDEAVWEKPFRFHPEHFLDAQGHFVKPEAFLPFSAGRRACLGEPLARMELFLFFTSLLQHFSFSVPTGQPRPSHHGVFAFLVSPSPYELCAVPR

SMILES: CCO.C[C@@H](c1nc(-c2ccc(C#N)cc2)cs1)[C@@](Cn1cncn1)(OCOP(=O)(O)O)c1ccc(F)cc1F.NCCCC[C@H](N)C(=O)O [E1224]
half-life in humans [1]: measured in days

SMILES: O=C([C@@H](c1ccc(Cl)cc1)c1cccnc1)N1CCN(c2ccc(C(F)(F)F)cc2)CC1 [EPL-BS1246]
IC50 ([2]; read-out: IC50 toward 3A4): ≥ 20000 nM | IC50 [3]: 8000 to 9000 nM

inhibition at 1 µM [5]: -11% | inhibition at 1 µM [6]: -3% | inhibition at 1 µM [7]: -9% | inhibition at 1 µM [8]: 68%
SMILES: CC[C@@H]([C@H](C)O)n1ncn(-c2ccc(N3CCN(c4ccc(OC[C@@H]5CO[C@@](Cn6cncn6)(c6ccc(F)cc6F)C5)cc4)CC3)cc2)c1=O [Posaconazole]
inhibition of parasitemia, positive control [4]: 94–99% | IC50 [2, 11]: 350 nM | IC50 [2, 12]: 120 nM | half-life in humans [1]: measured in days

half-life [9]: < 3.3 h
SMILES: O=C(N[C@H](Cc1c[nH]c2ccccc12)C(=O)Nc1ccncc1)c1ccc(-c2ccc(F)c(F)c2)cc1F [compound 2, (R)-N-(3-(1H-Indol-3-yl)-1-oxo-1-(pyridin-4-ylamino)propan-2-yl)-3,3′,4′-trifluoro-[1,1′-biphenyl]-4-carboxamide]

half-life [9]: < 3.3 h
SMILES: O=C(N[C@H](Cc1c[nH]c2ccccc12)C(=O)Nc1ccncc1)c1ccc(-c2ccc(F)c(C(F)(F)F)c2)cc1F [compound 6, (R)-N-(3-(1H-Indol-3-yl)-1-oxo-1-(pyridin-4-ylamino)propan-2-yl)-3,4′-difluoro-3′-(trifluoromethyl)-[1,1′-biphenyl]-4-carboxamide]

solubility in 20% HPβCD [10]: fully soluble
SMILES: O=C(N[C@H](Cc1c[nH]c2ccccc12)C(=O)Nc1ccncc1)c1ccc(-c2ccc(F)c(Cl)c2)cc1F [compound 7, (R)-N-(3-(1H-Indol-3-yl)-1-oxo-1-(pyridin-4-ylamino)propan-2-yl)-3′-chloro-3,4′-difluoro-[1,1′-biphenyl]-4-carboxamide hydrochloride]

SMILES: CC(=O)N1CCN(c2ccc(OCC3COC(Cn4ccnc4)(c4ccc(Cl)cc4Cl)O3)cc2)CC1 (stereo not shown) [ketoconazole]
IC50 [2, 11]: 40 nM | IC50 [2, 12]: 8 nM
